From ChEMBL document CHEMBL4251594, “Design and synthesis of sulfonamidophenylethylureas as novel cardiac myosin activator” (Eur J Med Chem, 2018)

Assays:
[1] = organism: Bos taurus; test: Activation of actin-stimulated bovine cardiac myosin S1 fragment ATPase activity in sarcomere at 10 uM after 10 mins by spectrophotometric analysis relative to control
[2] = tested on: Rattus norvegicus; test: Positive inotropic activity in Sprague-Dawley rat heart assessed as increase in left ventricle fractional shortening at 2 to 16 ug/kg/min infused for 3 mins by echocardiographic analysis; format: functional
Method in brief: (§1)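 Seven-week-old male Sprague-Dawley rats; dosing via internal jugular vein central line, infused at 0, 2, 4, 8 and 16 µg/kg/min for 3 minutes from a 40 µg/mL final solution (concentration checked by HPLC against three standards). M-mode echocardiography at baseline and 16 µg/kg/min with a 25 MHz transducer; percent rise in LV fractional shortening and ejection fraction.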

[3] = tested on: Rattus norvegicus; test: Positive inotropic activity in Sprague-Dawley rat heart assessed as increase in ejection fraction at 2 to 16 ug/kg/min infused for 3 mins by echocardiographic analysis; format: functional; method in brief: as §1
[4] = Aqueous solubility of the compound in water; format: physicochemical; conditions: buffer
[5] = organism: Gallus gallus; test: Activation of actin-stimulated chicken gizzard smooth muscle myosin S1 fragment ATPase activity at 100 uM after 10 mins by spectrophotometric analysis relative to control
[6] = organism: Oryctolagus cuniculus; test: Activation of actin-stimulated rabbit skeletal muscle myosin S1 fragment ATPase activity at 100 uM after 10 mins by spectrophotometric analysis relative to control
[7] = tested on: Cardiac muscle cell; test: Positive inotropic activity in Sprague-Dawley rat ventricular myocytes assessed as change in ventricular cell contractility by measuring cell shortening at 1 uM; format: functional
[8] = tested on: Cardiac muscle cell; test: Positive inotropic activity in Sprague-Dawley rat ventricular myocytes assessed as change in ventricular cell contractility by measuring cell shortening at 5 uM; format: functional

Activity [1] [%]	SMILES	also measured
20.6	CN(C)S(=O)(=O)c1ccc(CCNC(=O)NCCCc2ccc(F)cc2)cc1	–
36.9	CN(C)S(=O)(=O)c1ccc(C2CCN(C(=O)NCc3ccccc3)CC2)cc1	–
40.7	CN(C)S(=O)(=O)c1ccc(CCNC(=O)N2CCC(c3ccccc3)CC2)cc1	–
40.6	CC(C)N(CCc1ccc(S(=O)(=O)N(C)C)cc1)C(=O)N(C)CCCc1ccccc1	–
39.5	CCN(CCc1ccc(S(=O)(=O)N(C)C)cc1)C(=O)NCCCc1ccccc1	–
52.3	CN(CCc1ccc(S(=O)(=O)N(C)C)cc1)C(=O)NCCCc1ccccc1	Activity [2]: 38.96%; Activity [3]: 24.19%
27.6	CN(C)S(=O)(=O)c1ccc(CNC(=O)N2CCC(c3ccccc3)CC2)cc1	–
30.3	CCN(CCCc1ccccc1)C(=O)N(CC)CCc1ccc(S(=O)(=O)N(C)C)cc1	–
38.6	O=C(NCCCc1ccccc1)NCCc1ccc(F)cc1	–
40.6	O=C(NCCCc1ccccc1)NCCc1ccc(C(=O)O)cc1	–
31.8	NS(=O)(=O)c1ccc(NC(=O)NCCCc2ccccc2)cc1	–
41.9	NS(=O)(=O)c1ccc(CCNC(=O)NCCCc2ccccc2)cc1	Activity [2]: 11.24%; Activity [3]: 7.23%
25.4	COc1ccc(CNC(=O)NCCCc2ccccc2)cc1	–
9.5	O=C(NCCCc1ccc(F)cc1)NCc1ccccc1	–
34.8	COc1ccc(CCCNC(=O)NCCc2ccc(S(N)(=O)=O)cc2)cc1	–
20.8	CN(C)S(=O)(=O)c1ccc(CCCNC(=O)NCc2ccccc2)cc1	–
73.8	Cc1ccc(CCNC(=O)NCCCc2ccccc2)cc1	solubility [4]: Insoluble
40	COc1ccc(CCNC(=O)NCCCc2ccccc2)cc1	–
38.4	COc1ccc(CCCNC(=O)NCCc2ccc(OC)c(OC)c2)cc1	–
65.4	O=C(NCCCc1ccccc1)NCCc1ccccc1F	Activity [2]: 12.52%; Activity [3]: 8.76%
58	COC(=O)N1CCN(Cc2cccc(NC(=O)Nc3ccc(C)nc3)c2F)CC1 [OMECAMTIV MECARBIL]	Activity [2]: 20.32%; Activity [5]: -5.5%; Activity [3]: 13.35%; Activity [6]: 2.8%; Activity [7]: 33.8%
69	CN(CCCc1ccccc1)C(=O)N(C)CCc1ccc(S(=O)(=O)N(C)C)cc1	Activity [2]: 0.46%; Activity [3]: 0.27%
33.3	CC(C)c1ccc(CCNC(=O)NCCCc2ccccc2)cc1	–
53.3	O=C(NCCCc1ccccc1)NCc1ccccc1	Activity [2]: 30.04%; Activity [5]: -3.7%; Activity [3]: 18.27%; Activity [6]: 1.4%; Activity [8]: 25.3%

Activity [1] [%]	SMILES	also measured
51.1	O=C(NCCCc1ccccc1)NCCc1ccccc1	Activity [2]: 18.9%; Activity [5]: -4.7%; Activity [3]: 12.15%; Activity [6]: -2.1%; Activity [8]: 20.8%
91.6	CN(C)S(=O)(=O)c1ccc(CCNC(=O)NCCCc2ccccc2)cc1	Activity [2]: 17.62%; Activity [5]: -1.9%; Activity [3]: 11.55%; Activity [6]: -3.8%; Activity [8]: 47.9%
85.1	CN(C)S(=O)(=O)c1ccc(C2CCN(C(=O)NCCCc3ccccc3)CC2)cc1	–
39.6	NS(=O)(=O)c1ccc(CNC(=O)NCCCc2ccccc2)cc1	–
30.5	COc1ccc(CCCNC(=O)NCc2ccccc2)cc1	–
45.3	CN(C)c1ccc(CCNC(=O)NCCCc2ccccc2)cc1	–
95.1	COc1ccccc1CCNC(=O)NCCCc1ccccc1	Activity [2]: 20.47%; Activity [5]: 5.3%; Activity [3]: 13.58%; Activity [6]: 3.5%; Activity [8]: 19.7%
38.8	COc1ccc(CNC(=O)NCCCc2ccccc2)cc1OC	–
34.5	CN(C)S(=O)(=O)c1ccc(CNC(=O)NCCCc2ccccc2)cc1	–
31	O=C(NCCCc1ccccc1)NCCc1ccc(Cl)cc1	–
56.2	O=C(NCCCc1ccccc1)NCCc1ccc([N+](=O)[O-])cc1	–
32.5	COc1ccc(CCNC(=O)NCCCCc2ccccc2)cc1OC	–
29.4	COc1ccc(S(N)(=O)=O)c(CCNC(=O)NCCCc2ccccc2)c1	–
38.1	CC(C)N(CCc1ccc(S(=O)(=O)N(C)C)cc1)C(=O)NCCCc1ccccc1	–
32.6	CN(C)S(=O)(=O)c1ccc(C2CCN(C(=O)NCCc3ccccc3)CC2)cc1	–
55.2	Nc1ccc(CCNC(=O)NCCCc2ccccc2)cc1	Activity [2]: 6.37%; Activity [3]: 4.16%
47.6	CN(CCCc1ccccc1)C(=O)NCCc1ccc(S(=O)(=O)N(C)C)cc1	Activity [2]: 23.19%; Activity [3]: 15.47%
37.9	NS(=O)(=O)c1ccc(CCNC(=O)NCCCc2ccc(Cl)cc2)cc1	–
122	COc1ccc(CCNC(=O)NCCCc2ccccc2)cc1OC	Activity [2]: 23.97%; Activity [5]: 4.3%; Activity [3]: 15.87%; Activity [6]: -2.4%; Activity [8]: 22.2%
35	COc1cccc(CCNC(=O)NCCCc2ccccc2)c1	–
36.6	NS(=O)(=O)c1ccc(CCNC(=O)NCCCCc2ccccc2)cc1	–
19.1	NS(=O)(=O)c1ccc(CCNC(=O)NCCCc2ccc(F)cc2)cc1	–
37.3	O=C(NCCCc1ccccc1)NCCc1ccc(Cl)cc1Cl	–
–	Cc1ccc2c(c1)C(=O)[C@]1(O)CCN(c3ccccc3)C1=N2	Activity [5]: -35.7%; Activity [6]: -50.7%
